Screening data (PubChem)
Most compounds without a hit are left out; they make up all but 3.7% or so of the library.
KCNQ1 act = potentiators or activators of human KCNQ1 potassium channel. P51787. CHO-K1 KCNQ1, thallium flux FluxOR fluorescence; hits give high values. B-score at 10 µM. hit rate 0.35% among 310,000;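 active = fluorescence ratio B-score, a plate-corrected score, at least three library SD, with initial intensity B-score within 5 SD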
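Schedule – 37 °C overnight plating, 90-min dark dye load, 20-min compound pretreatment · System – stable KCNQ1 CHO-K1 line · Probe or stimulus – thallium- and potassium-containing depolarizing buffer · Measured by – kinetic FluxOR fluorescence, 10 s baseline plus 110 s post-stimulus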
hERG protect = shields human hERG channel from block by proarrhythmic agents; Q12809; CHO-hERG, FluxOR thallium flux, dofetilide IC70 present; activation (rescue from dofetilide block), less the hit threshold, % at 10 µM; hit rate 0.51% among 310,000; AID 1511;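 active = activation above the mean of controls blocked by dofetilide plus 5 SD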;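 note: thallium influx through hERG after potassium depolarization seen as dye fluorescence rise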
Kir21 block = blocks the mouse Kir2.1 inward-rectifier potassium channel. hit rate 0.85% among 310,000. HEK293-Kir2.1, FluxOR thallium flux fluorescence; hits give low values. B-score at 10 µM. P35561;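 active = fluorescence ratio B-score at or below minus 3 SD of library scores, with starting-brightness B-score within 2 SD, cut at about -4.2 in these data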;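 note: channel flux triggered by added potassium and thallium sulfate stimulus; B-score of peak minus minimum fluorescence over baseline after thallium stimulus; more negative B-score means stronger Kir2.1 block with less thallium influx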
KCNK3 inh = human KCNK3 channel inhibition, primary screen; O14649; CHO-KCNK3 thallium flux, FluxOR fluorescence; hits give low values; B-score at 10 µM; hit rate 0.84% among 340,000; AID 602410;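 active = B-score under library mean minus 4 SD, starting fluorescence ratio at most library mean plus 5 SD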;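 note: more negative B-score means stronger inhibition of thallium flux through KCNK3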
KCNK9 block = inhibitors of human KCNK9 two-pore domain potassium channel; hit rate 1.2% among 310,000; Q9NPC2; B-score at 10 µM; AID 488922; HEK293 KCNK9, FluxOR thallium flux fluorescence; hits give low values;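 active = ratio B-score over 3 SD below the library mean, with starting fluorescence within 5 SD of its mean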;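 note: negative B-score means less thallium flux so channel inhibition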
Target sequence (Q9NPC2 whole entry, looked up, the tested form may be a part): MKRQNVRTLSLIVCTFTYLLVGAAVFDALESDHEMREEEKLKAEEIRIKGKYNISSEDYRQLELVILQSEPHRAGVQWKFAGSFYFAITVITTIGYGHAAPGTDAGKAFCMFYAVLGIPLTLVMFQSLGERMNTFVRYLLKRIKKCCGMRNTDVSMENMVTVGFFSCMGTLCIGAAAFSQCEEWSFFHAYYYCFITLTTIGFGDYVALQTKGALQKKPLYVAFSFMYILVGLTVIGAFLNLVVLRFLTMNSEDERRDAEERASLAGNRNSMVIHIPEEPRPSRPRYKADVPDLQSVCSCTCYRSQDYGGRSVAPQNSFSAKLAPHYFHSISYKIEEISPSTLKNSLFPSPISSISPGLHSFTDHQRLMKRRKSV
KCNQ1 inh = human KCNQ1 channel inhibition. P51787. hit rate 1.3% among 310,000. B-score at 10 µM. AID 2642. CHO-K1 KCNQ1, FluxOR thallium flux fluorescence; hits give high values;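 active = compounds whose thallium flux B-score, printed positive for inhibition, exceeds three library SD while starting fluorescence stays within three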;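 note: channel opened by potassium depolarization with thallium stimulus after 20 min compound exposure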
KCNQ1 block val = confirmation of human KCNQ1 potassium channel inhibitors; shares compounds with KCNQ1 inh; KCNQ1 cell line, FluxOR thallium flux fluorescence; inhibition, % at 10 µM; hit rate 93% among 1,600; AID 588353;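 active = primary screen active, with duplicate mean exceeding buffer control mean plus 3 SD of buffer wells, cut at about 28% in these data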
CHO Tl flux = activity in parental CHO cells lacking KCNQ1; shares compounds with KCNQ1 inh; parental CHO-K1, FluxOR thallium flux fluorescence ratio; hits give low values; zero means no signal rise above baseline; fluorescence ratio (Tl flux) at 10 µM; hit rate 21% among 1,600; AID 588366;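 active = mean of duplicate thallium-flux fluorescence ratios in parental host cells more than 5 SD below the buffer control mean, cut at about 0.38 in these data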;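 note: ratio is peak minus minimum fluorescence divided by baseline fluorescence; actives read low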
KCNQ1 APC inh = blocks human KCNQ1 current in automated patch clamp. calls only at 10 µM. KCNQ1-CHO cells. hit rate 20% among 490. shares compounds with KCNQ1 inh. AID 624120;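 active = KCNQ1 current drop exceeding 3 SD of negative control wells, seen in both duplicate runs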;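 note: steady state current during a 2 s step from -80 to +40 mV; negative values mean current inhibition and positive values mean potentiation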
KCNQ2 inh = KCNQ1 inhibitor that also blocks rat KCNQ2 channel; inhibition, % at 10 µM; shares compounds with KCNQ1 inh; hit rate 71% among 1,600; KCNQ2 cells, FluxOR thallium flux fluorescence;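 active = mean percent inhibition of the KCNQ2 thallium signal more than 5 SD above the buffer-only control wells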;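 note: KCNQ2 expressed in CHO cells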
KCNQ1 KCNE1 spec = human KCNQ1/KCNE1 inhibition in KCNQ1 specificity screen; shares compounds with KCNQ1 inh; KCNQ1/KCNE1 cells, FluxOR thallium flux fluorescence; inhibition, % at 10 µM; hit rate 77% among 1,600;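 active = mean percent inhibition of duplicate wells above the buffer-only control mean plus 3 SD of those controls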
A number is an active result; 0 = inactive; - = no result given.

SMILES	KCNQ1 act	hERG protect	Kir21 block	KCNK3 inh	KCNK9 block	KCNQ1 inh	KCNQ1 block val	CHO Tl flux	KCNQ2 inh	KCNQ1 KCNE1 spec	others
Oc1cccc(NC(=S)Nc2ccc(SC(F)F)cc2)c1	0	0	0	0	0	10	68	0	0	90%
c1ccc(Cn2nnnc2C(c2cccnc2)N2CCN(C3CCCCC3)CC2)cc1 (configuration not stated)	0	0	0	0	0	8	39	0	64%	38%
CCn1c(=NC(=O)c2ccc(N3C(=O)CCC3=O)cc2)sc2c(OC)ccc(OC)c21	0	0	0	0	0	0	-	-	-	-
S=C(NCCN(C1CCCCC1)C1CCCC1)Nc1cccc(Cl)c1	0	0	-4.55	0	0	6	80.0	0	92.0%	0
Cc1ccc(C)c(OCCC(=O)N(C)CC(=O)Nc2c(C)cccc2C)c1	-	-	-	0	-	-	-	-	-	-
CCOc1ccc(Nc2nc(NCC3CCCO3)c3ccccc3n2)cc1 (configuration not stated)	0	0	-7.14	0	0	11	134.5	0	80.7%	131.5%	KCNQ1 APC inh=0
CCOc1ccc(NC(=S)Nc2ccc(OC(F)(F)F)cc2)cc1	0	0	0	0	0	7	0	0	0	0
C=CC[C@@H](CC(=O)OC(C)(C)C)C(=O)OC[C@H]1CCCN1C(=O)[C@@H](CC=C)CC(=O)NCCO	-	-	-	0	-	-	-	-	-	-
Cc1ccc(Cl)cc1N1CCN(C(=O)c2cc3c(=O)[nH]c4ccccc4c3n2C)CC1	0	0	0	0	0	12	110.0	0	104.3%	0	KCNQ1 APC inh=0
CC(Sc1ccc(Cl)cc1)C(=O)Nc1ccc2c(c1)OCO2 (configuration not stated)	0	0	0	0	0	0	-	-	-	-
CCCCSc1nc(C)c(CC(=O)O)c(=O)[nH]1	0	0	0	0	0	10	62	0	0	47%
O=C(NCCOc1ccccc1)C1CCC(=O)N(CCCN2CCCC2=O)C1 (configuration not stated)	0	0	0	0	0	0	-	-	-	-
O=S(=O)(c1ccccc1)N1CCCCC1CCc1ccccc1 (configuration not stated)	-	-	-	0	-	-	-	-	-	-
CCN(CC)S(=O)(=O)c1ccc2oc(C(=O)NCC3COc4ccccc4O3)c(C)c2c1 (configuration not stated)	0	0	0	0	0	8	96.5	0	81.3%	127.5%	KCNQ1 APC inh=0
O=C(Cc1ccccc1)Nc1ccccc1N1CCCC1	0	0	0	0	0	0	-	-	-	-
COc1ccc(-n2ccn(CC(=O)Nc3ccc(OC)cc3OC)c(=O)c2=O)cc1	0	0	0	0	0	0	-	-	-	-
CCOC(=O)C1CCCN(C(=O)CSc2nnnn2C)C1 (configuration not stated)	-	-	-	0	-	-	-	-	-	-
CC1CCCCC1NC(=O)CSc1nnnn1C (configuration not stated)	-	-	-	0	-	-	-	-	-	-
Cc1onc(-c2ccccc2)c1C(=O)Nc1nc(-c2ccc(F)c(F)c2)cs1	0	0	0	0	0	7	103.5	0	109.0%	120.0%	KCNQ1 APC inh=0
O=C(Nc1nc(-c2ccccc2)c(C(=O)c2ccccc2)s1)c1ccc(S(=O)(=O)N2CCCC2)cc1	0	0	0	0	0	8	78	0	63%	96%
CC(=O)Oc1cccc2c1C(=O)C1CC=CC(OC(C)=O)C1C2=O (configuration not stated)	-	-	-	0	-	-	-	-	-	-
Cc1cccc(C(=O)Nc2sc(C(=O)N3CCCC3)c(C)c2C#N)c1	0	0	0	0	0	0	-	-	-	-
S=C(NCc1ccncc1)Nc1ccc(Cl)c(Cl)c1	0	0	0	0	0	6	33	0	0	0
CCOC(=O)CC1CCCCN1C(=O)c1cc(COc2cccc3cnccc23)on1 (configuration not stated)	0	0	0	0	0	11	136	0	92%	58%	KCNQ1 APC inh=0
